STAT1 activator: STAT1 signaling activators, primary screen, cell-based, HTS, luciferase reporter; activation (% of control), % at 5.5 µM; NIH 3T3 STAT1-luciferase reporter, IFN-gamma, luminescence; 100% = IFN-gamma alone, no compound; 200,000 compounds, 2.6% hits; AID 932, 2007;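 active = activation above the screen-wide mean activation plus 3 SD, cut at about 130% in these data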;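 note: raw ratio to IFN-gamma control signal so 100% means no change and 0% no light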
SDO1 yeast rescue: growth rescue of sdo1-depleted yeast, primary screen, S. cerevisiae, bone marrow failure model; AID 817, 2007; z-score at 10 µM; S. cerevisiae sdo1-depleted JHY4D growth rescue, OD600 30 h; hits give high values; pdr5 snq2 efflux-pump mutant strain; 140,000 compounds, 0.21% hits;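 active = z-score above 3 at both the 24 hr and the 30 hr optical density reads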;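 note: z-score against mean and SD of all compound wells on the same plate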
FLuc act counter: FLuc activators, initial screening, artefact control for FLuc-dependent activation tests, biochemical, ATPlite luminescence. activation factor at 10 µM. AID 1027, 2008. ATPlite luciferase biochemical, 10 min; 0 = ATP-free wells, 1 = DMSO control. 200,000 tested, under 10 active. Luciferin 4-monooxygenase (Photinus pyralis), P08659;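 active = luciferase activation factor, scaled between plate controls, of at least 2 with compound at 10 µM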
Target sequence (P08659 whole entry, looked up): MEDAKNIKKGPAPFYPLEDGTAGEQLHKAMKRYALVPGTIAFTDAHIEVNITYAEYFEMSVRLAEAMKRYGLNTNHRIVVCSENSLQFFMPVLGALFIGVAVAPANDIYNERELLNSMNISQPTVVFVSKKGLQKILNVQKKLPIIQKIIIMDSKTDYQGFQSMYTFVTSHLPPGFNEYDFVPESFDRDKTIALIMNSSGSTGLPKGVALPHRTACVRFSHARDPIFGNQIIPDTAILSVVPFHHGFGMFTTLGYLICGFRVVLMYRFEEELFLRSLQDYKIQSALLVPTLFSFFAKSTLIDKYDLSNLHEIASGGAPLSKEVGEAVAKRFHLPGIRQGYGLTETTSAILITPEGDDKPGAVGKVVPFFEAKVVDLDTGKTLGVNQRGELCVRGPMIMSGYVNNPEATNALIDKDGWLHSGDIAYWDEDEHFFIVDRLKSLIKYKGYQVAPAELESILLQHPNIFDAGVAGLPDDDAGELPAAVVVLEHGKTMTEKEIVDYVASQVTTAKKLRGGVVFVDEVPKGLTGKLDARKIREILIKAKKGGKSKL
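Assay system: Luciferase/luciferin detection reagent, cell-free biochemical luciferase assay / Read-out: luciferase activation / Benchmarks: No-ATP low control, compound-free enzyme-plus-ATP high control / Medium: PBS buffer for ATP / Detection: luminescence measurement of luciferase light output / Schedule: 10 min at ambient temperature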
APP 5'UTR act: activators of APP 5'UTR luciferase reporter, primary screen, SH-SY5Y cells. 190,000 compounds, 1% hits. AID 1276, 2008. activation, % at 2 µM. SH-SY5Y APP 5'UTR luciferase reporter, luminescence; zero percent = DMSO vehicle wells;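 active = activation above a set limit, based on mean plus 3 SD of controls, cut at about 140% in these data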
NF-kB neuron act: activators of NF-kB expression in neurons, primary screen, cell-based, HTS | AID 1239, 2008 | 190,000 compounds, 1.6% hits | human neuronal cells, NF-kB reporter expression; hits give high values | fold change at 12.5 µM; in the data active = fold change above about 3.3
FLuc inhib CS: firefly luciferase enzyme inhibitors, primary screen, artefact control for luciferase-based inhibitor screens, biochemical, luminescence, ATPLite; inhibition, % at 10 µM; 200,000 compounds, 1.5% hits; AID 1006, 2008; 10 min; Luciferin 4-monooxygenase (Photinus pyralis), P08659;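 active = inhibition above about 50% when tested at 10 µM, limit read from the data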
* marks the source's active call; other numbers are inactive results. Rows were chosen to be rich in hits. Some 4.3% of all compounds tested hit in one or more screens of this group.

For CCOc1ccc(NC(=O)c2oc3ccccc3c2NC(=O)CC)cc1 the results were STAT1 activator 119, SDO1 yeast rescue -0.78, FLuc act counter 1, APP 5'UTR act 64, NF-kB neuron act 5.1* and FLuc inhib CS -4.
Screening O=C1/C(=C/c2cccs2)Cc2ccccc21 returned STAT1 activator 111, SDO1 yeast rescue 6.6, FLuc act counter 0.4, APP 5'UTR act 56, NF-kB neuron act 2.9 and FLuc inhib CS 58*.
For Cc1c(CNC(=O)c2c([N+](=O)[O-])cnn2C)cnn1C the results were STAT1 activator 106, FLuc act counter 1, APP 5'UTR act -5 and FLuc inhib CS -3.
Screening CN(C)/C=C(\C#N)c1nc2ccccc2[nH]1 returned STAT1 activator 106, SDO1 yeast rescue -0.72, FLuc act counter 1, APP 5'UTR act 15, NF-kB neuron act 1.4 and FLuc inhib CS -2.
For CCOc1ccc(N(CC(=O)Nc2ccccc2C(=O)NC(C)CC)S(C)(=O)=O)cc1 (stereo unspecified) the results were STAT1 activator 105, SDO1 yeast rescue 1, FLuc act counter 1, APP 5'UTR act 22, NF-kB neuron act 0.97 and FLuc inhib CS -4.
For COc1cc(/C=C/c2nc3ccccc3s2)cc(OC)c1O the results were STAT1 activator 114, FLuc act counter 0.9, APP 5'UTR act 129, NF-kB neuron act 1.1 and FLuc inhib CS 9.
Screening COc1ccc2c(c1)CCc1c(C(=O)N3CCCCCC3)noc1-2 returned STAT1 activator 136*, SDO1 yeast rescue -0.78, FLuc act counter 0.9, APP 5'UTR act 130, NF-kB neuron act 3.4* and FLuc inhib CS 12.
`COc1ccc(NC(=O)c2csc3c2CCCC3)cc1` gave STAT1 activator 142*, SDO1 yeast rescue -1.3, FLuc act counter 0.7, APP 5'UTR act 159*, NF-kB neuron act 7.3* and FLuc inhib CS 29.
Screening NC(=O)C1CCN(c2ncnc3c(-c4ccccc4)nsc23)CC1 returned STAT1 activator 139*, SDO1 yeast rescue -0.12, FLuc act counter 0.9, APP 5'UTR act 21, NF-kB neuron act 2.6 and FLuc inhib CS 14.
Screening CCOC(=O)Nc1nnc(-c2cccc(OC)c2)s1 returned STAT1 activator 106, SDO1 yeast rescue 0.3, FLuc act counter 0.9, APP 5'UTR act -9, NF-kB neuron act 1.3 and FLuc inhib CS 6.
`C/C(=N/OC(=O)c1cccc(Cl)c1)c1nccs1` gave STAT1 activator 103, SDO1 yeast rescue -0.21, FLuc act counter 0.5, APP 5'UTR act -15, NF-kB neuron act 1.1 and FLuc inhib CS 55*.
COCCNC(=S)Nc1ccc(S(=O)(=O)Nc2ncccn2)cc1 was read as STAT1 activator 87, FLuc act counter 0.9, APP 5'UTR act 5 and FLuc inhib CS 6.
`Cc1ccc(OCc2csc(N)n2)cc1` gave STAT1 activator 131*, FLuc act counter 0.7, APP 5'UTR act 49, NF-kB neuron act 2.2 and FLuc inhib CS 35.
`CCOc1ccccc1OCCC(=O)OCC(=O)c1ccc[nH]1` gave STAT1 activator 99, FLuc act counter 1.1, APP 5'UTR act 16, NF-kB neuron act 0.93 and FLuc inhib CS -7.
Fc1cccc2sc(Nc3nnc(-c4ccccc4)o3)nc12 was read as STAT1 activator 112, SDO1 yeast rescue 0.78, FLuc act counter 0.2, APP 5'UTR act 56, NF-kB neuron act 2.5 and FLuc inhib CS 77*.
`CC(C)c1ccc(/C=C/C(=O)NC2=NCCS2)cc1` gave STAT1 activator 95, SDO1 yeast rescue -0.89, FLuc act counter 0.3, APP 5'UTR act 222*, NF-kB neuron act 3.1 and FLuc inhib CS 67*.
Screening CN=c1scc(C)n1/N=C/c1cc(Br)c(O)c(OC)c1 returned STAT1 activator 103, FLuc act counter 1, APP 5'UTR act -3, NF-kB neuron act 1.9 and FLuc inhib CS 2.
Screening Clc1ccc(-c2ccc(SCc3ccccn3)nn2)cc1 returned STAT1 activator 145*, SDO1 yeast rescue -1.4, FLuc act counter 1, APP 5'UTR act 44, NF-kB neuron act 3.2 and FLuc inhib CS 2.
CCOC(=O)Cc1csc(NC(=O)c2c(-c3ccccc3)noc2C)n1 was read as STAT1 activator 99, SDO1 yeast rescue -0.58, FLuc act counter 1.1, APP 5'UTR act 0, NF-kB neuron act 1.1 and FLuc inhib CS -9.
Screening Cc1ccc(SCc2nc(-c3ccccc3)no2)cc1 returned STAT1 activator 100, SDO1 yeast rescue -0.61, FLuc act counter 1, APP 5'UTR act 6, NF-kB neuron act 1.4 and FLuc inhib CS 2.
Screening CCn1ncc(/C=C/C(=O)c2ccccc2)c1C returned STAT1 activator 133*, SDO1 yeast rescue -0.32, FLuc act counter 0.2, APP 5'UTR act 198*, NF-kB neuron act 2.1 and FLuc inhib CS 82*.
`CCc1ccc(NC2=NCC(c3ccccc3)S2)cc1` (stereo unspecified) gave STAT1 activator 130*, FLuc act counter 1, APP 5'UTR act 30, NF-kB neuron act 3.2 and FLuc inhib CS 3.
`O=c1c2ccccc2nnn1CSc1ccc2c(c1)OCCO2` gave STAT1 activator 146*, SDO1 yeast rescue -0.02, FLuc act counter 0.9, APP 5'UTR act 113, NF-kB neuron act 4.2* and FLuc inhib CS 9.
Screening Cc1ccc(C(=O)/C=C2\NCCNC2=O)cc1 returned STAT1 activator 131*, SDO1 yeast rescue 1.8, FLuc act counter 0.3, APP 5'UTR act 109, NF-kB neuron act 5* and FLuc inhib CS 67*.
Screening Nc1nonc1C(=O)NCCNC(=O)c1cccs1 returned STAT1 activator 98, SDO1 yeast rescue 0.56, FLuc act counter 1, APP 5'UTR act 2, NF-kB neuron act 1.4 and FLuc inhib CS -5.
Screening CC(=O)c1cc(NC(=O)c2ccccc2)c(=O)oc1C returned STAT1 activator 96, FLuc act counter 1, APP 5'UTR act 9, NF-kB neuron act 6.1* and FLuc inhib CS 1.
`S=c1nc(-c2ccccc2)oc2c1CCCC2` gave STAT1 activator 132*, SDO1 yeast rescue -0.76, FLuc act counter 0.7, APP 5'UTR act 76, NF-kB neuron act 4* and FLuc inhib CS 29.
`CC(C)Sc1nnc(Nc2ccccc2)s1` gave STAT1 activator 138*, SDO1 yeast rescue -0.7, FLuc act counter 0.8, APP 5'UTR act 71, NF-kB neuron act 1.1 and FLuc inhib CS 21.
